ChEMBL document CHEMBL4219253, “Positive Modulators of the N-Methyl-d-aspartate Receptor: Structure-Activity Relationship Study of Steroidal 3-Hemiesters” (J Med Chem, 2018)

Legend:
Format in all cases: cell-based
[1] = target: Glutamate NMDA receptor; Grin1/Grin2b (Rattus norvegicus, UniProt P35439+Q00960); assay: Positive allosteric modulation of recombinant rat GluN1alpha/GluN2B receptor expressed in HEK293 cells assessed as potentiation of glutamate-induced current response at holding potential -60mV by whole cell voltage clamp method
How it was run: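 HEK293 cells transfected with GluN1-1a, GluN2A, 2B, 2C or 2D and GFP cDNA. Whole-cell voltage clamp at -60 mV, 21–25 °C, series resistance <10 MΩ compensated 80–90%. Compound co-applied with 1 µM glutamate by fast multibarrel perfusion. DMSO 1% in all solutions. At least four cells per point.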

[2] = target: T1, Glutamate NMDA receptor; Grin1/Grin2b (Rattus norvegicus) (UniProt P35439+Q00960); assay: Positive allosteric modulation of recombinant rat GluN1alpha/GluN2B receptor expressed in HEK293 cells assessed as potentiation of glutamate-induced current response at 1 to 100 uM at holding potential -60mV by whole cell voltage clamp method relative to control
How it was run: (§1)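 HEK293 cells transfected with GluN1-1a, the GluN2 subunit and GFP. Whole-cell voltage clamp at -60 mV, series resistance <10 MΩ, 80-90% compensation, room temperature (21–25 °C). Compound is co-applied with 1 µM glutamate by multibarrel fast perfusion (exchange ~10 ms). DMSO is held at 1% in all test and control solutions. Readout is % potentiation of the glutamate-evoked current.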

[3] = target: T1, Glutamate NMDA receptor; Grin1/Grin2b (Rattus norvegicus); assay: Positive allosteric modulation of recombinant rat GluN1alpha/GluN2B receptor expressed in HEK293 cells assessed as potentiation of glutamate-induced current response at 100 uM at holding potential -60mV by whole cell voltage clamp method relative to control; how it was run: as §1
[4] = target: T1, Glutamate NMDA receptor; Grin1/Grin2b (Rattus norvegicus); assay: Positive allosteric modulation of recombinant rat GluN1alpha/GluN2B receptor expressed in HEK293 cells assessed as potentiation of glutamate-induced current response at 0.3 to 300 uM at holding potential -60mV by whole cell voltage clamp method relative to control; how it was run: as §1
[5] = target: Glutamate NMDA receptor; Grin1/Grin2c (Rattus norvegicus) (UniProt P35439+Q00961); assay: Positive allosteric modulation of recombinant rat GluN1alpha/GluN2C receptor expressed in HEK293 cells assessed as potentiation of glutamate-induced current response at 100 uM at holding potential -60mV by whole cell voltage clamp method relative to control; how it was run: as §1
[6] = target: Ionotropic glutamate receptor NMDA 1/2D (Rattus norvegicus) (UniProt P35439+Q62645); assay: Positive allosteric modulation of recombinant rat GluN1alpha/GluN2D receptor expressed in HEK293 cells assessed as potentiation of glutamate-induced current response at 100 uM at holding potential -60mV by whole cell voltage clamp method relative to control; how it was run: as §1
[7] = target: Glutamate NMDA receptor; Grin1/Grin2a (Rattus norvegicus) (UniProt P35439+Q00959); assay: Positive allosteric modulation of recombinant rat GluN1alpha/GluN2A receptor expressed in HEK293 cells assessed as potentiation of glutamate-induced current response at 100 uM at holding potential -60mV by whole cell voltage clamp method relative to control; how it was run: as §1
[8] = target: T1, Glutamate NMDA receptor; Grin1/Grin2b (Rattus norvegicus); assay: Positive allosteric modulation of recombinant rat GluN1alpha/GluN2B receptor expressed in HEK293 cells assessed as potentiation of glutamate-induced current response at 1 to 300 uM at holding potential -60mV by whole cell voltage clamp method relative to control

| SMILES | EC50 [1] | Emax [2] | Emax [4] | further results |
| --- | --- | --- | --- | --- |
| CC(=O)[C@H]1CC[C@H]2[C@@H]3CC=C4C[C@@H](OC(=O)CCCC(=O)O)CC[C@]4(C)[C@H]3CC[C@]12C | 19 µM | 183% |  | Activity [3]: 460% |
| CC[C@H]1CC[C@H]2[C@@H]3CC=C4C[C@@H](OC(=O)CCCC(=O)O)CC[C@]4(C)[C@H]3CC[C@]12C | 9.9 µM |  | 209% |  |
| C[C@]12CC[C@H](OC(=O)CCCCCC(=O)O)CC1=CC[C@@H]1[C@@H]2CC[C@]2(C)C(=O)CC[C@@H]12 | 82.4 µM | 187% |  |  |
| C[C@]12CC[C@H](OC(=O)CCCCCCCC(=O)O)CC1=CC[C@@H]1[C@@H]2CC[C@]2(C)C(=O)CC[C@@H]12 | 38.2 µM | 226% |  |  |
| C[C@@]12CCC[C@H]1[C@@H]1CC=C3C[C@@H](OC(=O)CC(=O)O)CC[C@]3(C)[C@H]1CC2 | 4.7 µM |  | 236% |  |
| C[C@@]12CCC[C@H]1[C@@H]1CC=C3C[C@@H](OC(=O)CCCCC(=O)O)CC[C@]3(C)[C@H]1CC2 | 2.8 µM |  | 191% |  |
| CC(=O)[C@H]1CC[C@H]2[C@@H]3CC=C4C[C@@H](OS(=O)(=O)O)CC[C@]4(C)[C@H]3CC[C@]12C.c1ccncc1 |  | 116% |  | Activity [5]: -47%; Activity [6]: -48%; Activity [7]: 107%; Activity [3]: 78% |
| CC[C@H]1CC[C@H]2[C@@H]3CC=C4C[C@@H](OC(=O)CCC(=O)O)CC[C@]4(C)[C@H]3CC[C@]12C | 9.9 µM |  | 133% |  |
| CC(=O)[C@H]1CC[C@H]2[C@@H]3CC=C4C[C@@H](OC(=O)CCCCCCC(=O)O)CC[C@]4(C)[C@H]3CC[C@]12C | 19.3 µM | 156% |  |  |
| CC[C@H]1CC[C@H]2[C@@H]3CC=C4C[C@@H](OC(=O)CCCCC(=O)O)CC[C@]4(C)[C@H]3CC[C@]12C | 17.2 µM |  | 60% |  |
| CC[C@H]1CC[C@H]2[C@@H]3CC=C4C[C@@H](OC(=O)CC(=O)O)CC[C@]4(C)[C@H]3CC[C@]12C | 10.7 µM |  | 71% |  |
| CC(=O)[C@H]1CC[C@H]2[C@@H]3CC=C4C[C@@H](OC(=O)C(=O)O)CC[C@]4(C)[C@H]3CC[C@]12C | 48.6 µM | 93% |  |  |
| CC(=O)[C@H]1CC[C@H]2[C@@H]3CC=C4C[C@@H](OC(=O)CC(=O)O)CC[C@]4(C)[C@H]3CC[C@]12C | 39.8 µM | 108% |  |  |
| CC(=O)[C@H]1CC[C@H]2[C@@H]3CC=C4C[C@@H](OC(=O)CCC(=O)O)CC[C@]4(C)[C@H]3CC[C@]12C [PREGNENOLONE SUCCINATE] | 27.6 µM | 177% |  | Activity [3]: 267% |
| CC(=O)[C@H]1CC[C@H]2[C@@H]3CC=C4C[C@@H](OC(=O)CCCCCC(=O)O)CC[C@]4(C)[C@H]3CC[C@]12C | 18 µM | 191% |  | Activity [3]: 458% |
| C[C@@]12CCC[C@H]1[C@@H]1CC=C3C[C@@H](OC(=O)CCCC(=O)O)CC[C@]3(C)[C@H]1CC2 | 5.2 µM |  | 348% |  |
| C[C@]12CC[C@H](OC(=O)CCCCC(=O)O)CC1=CC[C@@H]1[C@@H]2CC[C@]2(C)C(=O)CC[C@@H]12 | 109 µM |  |  | Emax [8]: 180% |
| CC[C@H]1CC[C@H]2[C@@H]3CC=C4C[C@@H](OC(=O)CCCCCC(=O)O)CC[C@]4(C)[C@H]3CC[C@]12C | 26.2 µM |  | 48% |  |
| C[C@]12CC[C@H](OC(=O)CCCCCCC(=O)O)CC1=CC[C@@H]1[C@@H]2CC[C@]2(C)C(=O)CC[C@@H]12 | 49.1 µM | 189% |  |  |
| C[C@@]12CCC[C@H]1[C@@H]1CC=C3C[C@@H](OC(=O)CCCCCC(=O)O)CC[C@]3(C)[C@H]1CC2 | 1.8 µM |  | 109% |  |
| C[C@@]12CCC[C@H]1[C@@H]1CC=C3C[C@@H](OC(=O)CCC(=O)O)CC[C@]3(C)[C@H]1CC2 | 7.4 µM |  | 452% |  |
| C[C@]12CC[C@H](OC(=O)CCCC(=O)O)CC1=CC[C@@H]1[C@@H]2CC[C@]2(C)C(=O)CC[C@@H]12 | 151 µM |  |  | Emax [8]: 154% |
| C[C@]12CC[C@H](OC(=O)CCCCCCCCC(=O)O)CC1=CC[C@@H]1[C@@H]2CC[C@]2(C)C(=O)CC[C@@H]12 | 16.1 µM | 165% |  |  |
